ChEMBL document CHEMBL1122328, “Hypolipidemic activity of phthalimide derivatives. 2. N-phenylphthalimide and derivatives” (1983)

What was measured:
Assay type in all cases: functional
Mus musculus [1] = assay: Effect on mg of lipid from CF1 male mice after 16 days at a dose of 60 (mg/kg/day)
Summary of the method: (§1)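 Dosing was ip in CF₁ male mice (~25 g) for 16 days, with compound suspended in 1% carboxymethylcellulose. Liver was then taken and homogenised to 10% in 0.25 M sucrose with 0.001 M EDTA. Lipid was extracted from a 2 mL aliquot by the Folch and Bligh–Dyer methods and total mg of lipid was weighed. Cholesterol (Liebermann–Burchard), triglycerides (kit), neutral lipids and phospholipids were then measured; N = 6; reported as % of vehicle control.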

Rattus norvegicus [2] = assay: Effect on Serum cholesterol levels on Holtzman rats at a dose of 20 (mg/kg)/day after 16 days
Summary of the method: (§2)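 Holtzman male rats (~200 g) dosed orally by intubation needle daily for 16 days, drug suspended in 1% carboxymethylcellulose; n = 6; vehicle control. Tail-vein serum cholesterol on days 9 and 16 by modified Liebermann–Burchard reaction; day-14 serum triglyceride by commercial kit; % control.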

Rattus norvegicus [3] = assay: Effect on very low density Phospholipids Holtzman rats after 14 days administration
Summary of the method: (§3)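 Holtzman male rats (~400 g) received drug at 20 (mg/kg)/day for 14 days. On day 14, blood was collected from the abdominal aorta and serum was separated by centrifugation at 3500 rpm. Lipid content of the lipoprotein fractions was then determined.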

Mus musculus [4] = assay: Effect on Serum cholesterol levels on CF1 male mice at a dose of 100 (mg/kg)/day after 9 days
Summary of the method: (§4)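 CF1 male mice (~25 g), drug suspended in 1% carboxymethylcellulose in water, given ip daily for 16 days; n = 6; vehicle control. Tail-vein blood on days 9 and 16, serum cholesterol by modified Liebermann–Burchard reaction; day-14 serum triglyceride by commercial kit; expressed as % control.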

Mus musculus [5] = assay: Effect on neutral lipids from CF1 male mice after 16 days at a dose of 60 (mg/kg/day); summary of the method: as §1
Mus musculus [6] = assay: In vitro effect on CF1 male mouse onAc-CoA carboxylase after 16 days at a dose of 10 (mg/kg)/day; conditions: in the assay text read “In vivo” for “In vitro”
Summary of the method: (§5)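 Mice (CF1 males) given agent ip daily for 16 days in 1% carboxymethylcellulose; liver 10% homogenate in 0.25 M sucrose + 0.001 M EDTA. Acetyl-CoA carboxylase first polymerized 30 min at 37 °C, then incubated 30 min at 37 °C with sodium [14C]bicarbonate (41.0 mCi/mmol); incorporated label counted. Activity as % of vehicle control; N = 6.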

Rattus norvegicus [7] = assay: Effect on cholesterol chylomicrons Holtzman rats after 14 days administration
Summary of the method: (§6)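 Holtzman male rats (~400 g) given drug at 20 (mg/kg)/day for 14 days; on day 14 blood taken from the abdominal aorta and serum separated by centrifugation at 3500 rpm; lipid and protein content of the lipoprotein fractions measured.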

Rattus norvegicus [8] = assay: Effect on high density cholesterol Holtzman rats after 14 days administration; summary of the method: as §6
Rattus norvegicus [9] = assay: Effect on Serum triglceride levels on Holtzman rats at a dose of 20 (mg/kg)/day after 14 days; summary of the method: as §2
Mus musculus [10] = assay: Effect on neutral lipids from CF1 male mice after 16 days at a dose of 10 (mg/kg/day); summary of the method: as §1
Mus musculus [11] = assay: In vitro effect on CF1 male mouse on Fatty acid synthetase after 16 days at a dose of 60 (mg/kg)/day
Summary of the method: (§7)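 In vivo enzyme study. CF₁ male mice were dosed ip for 16 days in 1% CMC, and liver was homogenised to 10% in 0.25 M sucrose with 0.001 M EDTA. Enzymes assayed: acetyl-CoA synthetase as hydroxamate at 540 nm after 30 min at 37 °C; HMG CoA reductase with [1-¹⁴C]acetate in 9000g supernatant for 60 min at 37 °C; fatty acid synthetase with [2-¹⁴C]malonyl-CoA; acyltransferase with [³H]glycerol 3-phosphate and microsomes for 10 min; phosphatidate phosphohydrolase as released phosphate at 820 nm after 30 min. N = 6; reported as % control.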

Mus musculus [12] = assay: Effect on Serum triglceride levels on CF1 male mice at a dose of 12.5 (mg/kg)/day after 14 days; summary of the method: as §4
Mus musculus [13] = assay: Effect on neutral lipids from CF1 male mice after 16 days at a dose of 20 (mg/kg/day); summary of the method: as §1
Rattus norvegicus [14] = assay: Effect on very low density neutral lipids Holtzman rats after 14 days administration; summary of the method: as §3
Mus musculus [15] = assay: In vitro effect on CF1 male mouse on acyltransferase after 16 days at a dose of 60 (mg/kg)/day; summary of the method: as §7
Mus musculus [16] = assay: Effect on Serum cholesterol levels on CF1 male mice at a dose of 50 (mg/kg)/day after 9 days; summary of the method: as §4
Mus musculus [17] = assay: In vitro effect on CF1 male mouse on HMGCoA reductase after 16 days at a dose of 40 (mg/kg)/day; summary of the method: as §7
Mus musculus [18] = species: Mus musculus; assay: In vitro effect on CF1 male mouse on acyltransferase
Rattus norvegicus [19] = assay: Effect on Chylomicrons of Triglycerides Holtzman rats after 14 days administration; summary of the method: as §6
Mus musculus [20] = assay: In vitro effect on CF1 male mouse on acyltransferase after 16 days at a dose of 20 (mg/kg)/day; summary of the method: as §7
Mus musculus [21] = assay: In vitro effect on CF1 male mouse on Lipid content after 16 days at a dose of 60 (mg/kg)/day
Mus musculus [22] = assay: In vitro effect on CF1 male mouse on phosphatidate phosphohydrolase after 16 days at a dose of 40 (mg/kg)/day
Summary of the method: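 CF1 male mice dosed ip daily for 16 days, drug suspended in 1% carboxymethylcellulose; liver taken as 10% homogenate in 0.25 M sucrose + 0.001 M EDTA. Phosphatidate phosphohydrolase measured as inorganic phosphate released from phosphatidic acid after 30 min, developed with ascorbic acid/ammonium molybdate, read at 820 nm. Expressed as % of 1% CMC vehicle control; N = 6.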

Rattus norvegicus [23] = assay: Effect on neutral lipids Holtzman rats after 14 days administration
Mus musculus [24] = species: Mus musculus; assay: In vitro effect on CF1 male mouse on Ac-CoA carboxylase
Summary of the method: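 In vitro test on 10% CF₁ male mouse liver homogenate (0.25 M sucrose, 0.001 M EDTA) with 2.5 μmol test drug. Assays: acetyl-CoA synthetase and citrate lyase as hydroxamate at 540 nm, 30 min, 37 °C; citrate exchange from [¹⁴C]citrate-loaded mitochondria after 10 min with drug; side-chain oxidation by ¹⁴CO₂ from [26-¹⁴C]cholesterol, 18 h, 37 °C; acetyl-CoA carboxylase by [¹⁴C]bicarbonate fixation after 30 min polymerization then 30 min at 37 °C.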

Mus musculus [25] = assay: Effect on mg of lipid from CF1 male mice after 16 days at a dose of 20 (mg/kg/day)
Summary of the method: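 CF1 male mice dosed ip for 16 days at 10–60 (mg/kg)/day; liver taken and 10% homogenate made in 0.25 M sucrose + 0.001 M EDTA; aliquot extracted by Folch and Bligh–Dyer methods, mg lipid weighed, cholesterol measured by Liebermann–Burchard method; n = 6; % of 1% CMC control.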

Mus musculus [26] = assay: Effect on triglycerides from CF1 male mice after 16 days at a dose of 60 (mg/kg/day); summary of the method: as §1
Mus musculus [27] = assay: In vitro effect on CF1 male mouse on Fatty acid synthetase after 16 days at a dose of 10 (mg/kg)/day; summary of the method: as §7
Mus musculus [28] = assay: Effect on Serum cholesterol levels on CF1 male mice at a dose of 25 (mg/kg)/day after 16 days; summary of the method: as §4
Mus musculus [29] = assay: In vitro effect on CF1 male mouse onAc-CoA carboxylase after 16 days at a dose of 20 (mg/kg)/day; conditions: in the assay text read “In vivo” for “In vitro”; summary of the method: as §5

CC(=O)c1ccccc1N1C(=O)c2ccccc2C1=O
Control (Mus musculus [1]): 80% | Control (Rattus norvegicus [2]): 56% | Control (Rattus norvegicus [3]): 359% | Control (Mus musculus [4]): 42% | Control (Mus musculus [5]): 62% | Control (Mus musculus [6]): 8% | Control (Rattus norvegicus [7]): 64% | Control (Rattus norvegicus [8]): 52% | Control (Rattus norvegicus [9]): 61% | Control (Mus musculus [10]): 36% | Control (Mus musculus [11]): 100% | Control (Mus musculus [12]): 56% | Control (Mus musculus [13]): 65% | Control (Rattus norvegicus [14]): 81% | Control (Mus musculus [15]): 45% | Control (Mus musculus [16]): 68% | Control (Mus musculus [17]): 84% | Control (Mus musculus [18]): 54% | Control (Rattus norvegicus [19]): 41% | Control (Mus musculus [20]): 41% | Control (Mus musculus [21]): 80% | Control (Mus musculus [22]): 54% | Control (Rattus norvegicus [23]): 55% | Control (Mus musculus [24]): 35% | Control (Mus musculus [25]): 85% | Control (Mus musculus [26]): 100% | Control (Mus musculus [27]): 106% | Control (Mus musculus [28]): 38% | Control (Mus musculus [29]): 41%
